Shown are actives, neighbours in structure and some others; about 4.6% of the full set was active somewhere.
TAAR1 antag – antagonists of human TAAR1. Q96RJ0. CHO RD-HGA16 TAAR1, Fluo-8 calcium fluorescence, antagonist. inhibition, % at 3 µM. hit rate 1.5% among 360,000;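 active = inhibition above a per-plate cutoff, the mean inhibition of test compounds on that plate plus 3 SD, cut at about 49% in these data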;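 also: 0% = DMSO plus EC80 beta-PEA response and 100% = DMSO alone without agonist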
Target sequence (Q96RJ0 whole entry, looked up): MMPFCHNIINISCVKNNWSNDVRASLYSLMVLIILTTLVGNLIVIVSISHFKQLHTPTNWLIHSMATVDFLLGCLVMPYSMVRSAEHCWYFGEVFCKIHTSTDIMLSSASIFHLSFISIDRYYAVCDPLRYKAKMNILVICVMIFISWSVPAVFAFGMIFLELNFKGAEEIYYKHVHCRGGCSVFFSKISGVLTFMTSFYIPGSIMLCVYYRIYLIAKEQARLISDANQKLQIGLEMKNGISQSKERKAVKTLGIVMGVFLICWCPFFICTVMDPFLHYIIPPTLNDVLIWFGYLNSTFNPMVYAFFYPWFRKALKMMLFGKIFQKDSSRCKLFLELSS
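Test system: RD-HGA16 CHO cells with stable hTAAR1 and Gα16 / Probe or stimulus: EC80 β-phenethylamine stimulus / Times: seeding 17-24 h prior, 75-min 37 °C, 30-min RT dye loading / Detection: Fluo-8 calcium-sensitive fluorescence / Read-out basis: % inhibition scaled between DMSO and EC80 PEA controls / Repeats: singlicate, one well per test compound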
GPR7 antagonist – antagonists of human GPR7 (neuropeptides B/W receptor 1) | hit rate 1.1% among 290,000 | P48145 | inhibition, % at 4.4 µM | GPR7-expressing cells, fluorescence antagonist assay; in the data active = inhibition above about 16%, passing the limit was not always enough;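 also: cells stimulated with the agonist NPW; 0% = agonist with vehicle and 100% = vehicle without agonist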
Target sequence (P48145 whole entry, looked up): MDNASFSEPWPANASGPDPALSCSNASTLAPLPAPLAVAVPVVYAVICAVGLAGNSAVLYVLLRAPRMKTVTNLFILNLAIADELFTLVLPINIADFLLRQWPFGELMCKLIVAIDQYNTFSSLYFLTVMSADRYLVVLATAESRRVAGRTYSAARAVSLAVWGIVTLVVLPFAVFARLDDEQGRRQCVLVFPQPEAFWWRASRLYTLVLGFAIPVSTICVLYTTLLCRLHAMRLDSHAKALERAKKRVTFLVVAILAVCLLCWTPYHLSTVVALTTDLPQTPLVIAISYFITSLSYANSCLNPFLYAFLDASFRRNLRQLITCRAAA
CHO parental Ca – counter-screen for OX1R antagonists: effect in parental CHO cells; inhibition, % at 5.6 µM; hit rate 0.63% among 330,000; parental CHO-K1, ATP-induced calcium, Fluo-8 fluorescence;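 active = inhibition above that plate's mean sample inhibition plus 3 SD, cut at about 26% in these data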;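 also: 0% = ATP-challenged DMSO wells and 100% = DMSO wells without ATP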
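material = parental CHO cells | also added = ATP as calcium-mobilizing challenge | dosing = single point at 5.6 µM | detection = intracellular calcium via Fluo-8 no-wash fluorescent dye | read-out = % inhibition | benchmarks = low control ATP plus DMSO, high control DMSO only | repeats = one well per compound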
TAAR1 agonist – agonists of human TAAR1; hit rate 0.99% among 360,000; CHO RD-HGA16 TAAR1, Fluo-8 calcium fluorescence; vehicle wells 0%, saturating PEA agonist 100%; activation, % at 3 µM; AID 624467; Q96RJ0;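 active = activation above the mean activation of all test compounds in the run plus 3 SD, cut at about 38% in these data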
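Test system: RD-HGA16 (CHO) cells co-expressing Gα16 and hTAAR1 / Benchmarks: DMSO vehicle as 0%, PEA at EC100 as 100% / Repeats: no replicates (n 1) / Measure: % activation from peak over basal fluorescence ratio, DMSO-to-PEA scaled / Timing: 17-24 h plating, Fluo-8 75 min 37 °C, 30 min RT / Technique: kinetic Fluo-8 calcium fluorescence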
OX1R antag-1 – blocks the human orexin 1 receptor; inhibition, % at 6.6 µM; OX1R-expressing cells, FRET antagonist read-out; O43613; hit rate 1.8% among 330,000; in the data active = inhibition mostly above about 38%, no sharp cut-off; inactive = mostly below about 40%;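 also: 0% = agonist challenge alone and 100% = reference antagonist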
OX1R antag-2 – blocks the human orexin 1 receptor. hit rate 0.43% among 330,000. AID 434989. CHO/OX1R cells, Fluo-8 calcium fluorescence, orexin A. O43613. inhibition, % at 5 µM;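 active = inhibition above its plate's threshold, mean inhibition of all tested compounds on the plate plus 3 SD, cut at about 37% in these data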;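 also: 0% = orexin A challenge wells and 100% = SB-334867-A antagonist wells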
Numbers without * were called inactive.

CC1(S(=O)(=O)O)CC(=O)c2ccccc2C1=O (configuration not stated) was read as TAAR1 antag 3.3, GPR7 antagonist -8.1, CHO parental Ca -1.7, TAAR1 agonist 0.2, OX1R antag-1 60.1* and OX1R antag-2 -2.2.
O=C(Nc1ccc(Cl)c(Cl)c1)c1ccccc1 was read as TAAR1 antag 21.7, CHO parental Ca -6.7, TAAR1 agonist 27.4, OX1R antag-1 33.4 and OX1R antag-2 7.6.
`O=C(COc1ncnc2cc([N+](=O)[O-])ccc12)NC1CCCCC1` gave TAAR1 antag -14.3, GPR7 antagonist -2.0, CHO parental Ca 9.2, TAAR1 agonist 8.7, OX1R antag-1 56.2* and OX1R antag-2 -30.6.
`COc1cccc(NC(=O)Cn2c3ccccc3c3nc4n(c(=O)c32)CCCS4)c1` gave TAAR1 antag -7.8, GPR7 antagonist -4.5, CHO parental Ca -31.2, TAAR1 agonist 0.5, OX1R antag-1 36.8* and OX1R antag-2 0.0.
Screening CC(=O)c1ccc(NC(=S)Nc2ccc(Br)c(Cl)c2)cc1 returned TAAR1 antag 5.9, GPR7 antagonist -6.9, CHO parental Ca -6.9, TAAR1 agonist 21.5, OX1R antag-1 27.2 and OX1R antag-2 -5.5.
`COCOCCn1cc(CN2CCS(=O)(=O)N(Cc3ccc(-c4ccc(Cl)nc4)cc3)C(CC(C)C)C2=O)nn1` (configuration not stated) gave TAAR1 antag 48.8* and TAAR1 agonist 12.3.
For Cc1cccn2c(=O)c3cc(C(=O)NCC4CCCO4)c(=N)n(C4CCCCC4)c3nc12 (configuration not stated) the results were TAAR1 antag -12.3, GPR7 antagonist -1.2, CHO parental Ca -23.8, TAAR1 agonist -1.4, OX1R antag-1 43.9* and OX1R antag-2 -21.5.
`CCCCn1cc(C(=O)c2cc(Br)ccc2O)cc(C#N)c1=O` gave TAAR1 antag 1.9, GPR7 antagonist 17.1, CHO parental Ca 28.6, TAAR1 agonist 9.0, OX1R antag-1 50.9 and OX1R antag-2 43.8*.
For O=C(Nc1nc(-c2ccc(Cl)s2)cs1)c1ccncc1 the results were TAAR1 antag -29.7, GPR7 antagonist -5.5, CHO parental Ca -19.8, TAAR1 agonist 8.7, OX1R antag-1 44.1* and OX1R antag-2 7.7.
For CCOC(=O)c1nn(-c2ccccc2C)c(=O)c2c(N)scc12 the results were TAAR1 antag -41.0, GPR7 antagonist -1.1, CHO parental Ca -2.3, TAAR1 agonist 1.8, OX1R antag-1 9.3 and OX1R antag-2 -14.0.
`Cc1ccccc1NC(=O)CSc1nnc2ccc(-c3ccccn3)nn12` gave TAAR1 antag -42.8, CHO parental Ca -11.4, TAAR1 agonist 8.4, OX1R antag-1 54.9* and OX1R antag-2 -42.8.
`O=C(CSc1nc2ccccc2[nH]1)NCC1CCCO1` (configuration not stated) gave TAAR1 antag -7.4, GPR7 antagonist -7.5, CHO parental Ca -8.8, TAAR1 agonist 3.2, OX1R antag-1 10.9 and OX1R antag-2 -0.4.
For CC(C)Oc1ccc(F)cc1-c1cc(C(=O)NCc2cc(C(F)(F)F)cc(C(F)(F)F)c2)[nH]n1 the results were TAAR1 antag 6.1 and TAAR1 agonist 0.5.
CC(C)(C)C(=O)O/N=C(\N)c1ccc([N+](=O)[O-])s1 was read as TAAR1 antag 3.4, GPR7 antagonist -4.7, CHO parental Ca -4.0, TAAR1 agonist 16.9, OX1R antag-1 19.4 and OX1R antag-2 -1.8.
For COc1ccc(-c2oc3ncnc(NCCN4CCOCC4)c3c2-c2ccc(OC)cc2)cc1 the results were GPR7 antagonist -12.8, CHO parental Ca -26.5, OX1R antag-1 17.2 and OX1R antag-2 -34.1.
`Cc1cccc(NC(=S)N2CCC(c3nc4ccccc4o3)CC2)c1` gave TAAR1 antag -1.4, GPR7 antagonist -6.6, CHO parental Ca 5.9, TAAR1 agonist 14.6, OX1R antag-1 33.2 and OX1R antag-2 -16.7.
O=C(C[C@H]1C/C=C\C[C@H](Cc2ccc(F)cc2)C(=O)O[C@@H](c2ccccc2)CNC1=O)N[C@H](CO)Cc1ccccc1 was read as TAAR1 antag 28.1, CHO parental Ca -17.7, TAAR1 agonist 54.6*, OX1R antag-1 -23.8 and OX1R antag-2 -21.7.
O=C(Nc1cccnc1)C1CCCN1S(=O)(=O)c1ccc(Cl)c(Cl)c1 (configuration not stated) was read as TAAR1 antag -18.0, GPR7 antagonist -2.7, CHO parental Ca -15.1, TAAR1 agonist 11.4, OX1R antag-1 62.6* and OX1R antag-2 1.5.
`CN(C)CCCNC(=S)NCC(c1ccc(Cl)cc1Cl)c1c[nH]c2ccccc12` (configuration not stated) gave TAAR1 antag 39.8, GPR7 antagonist 75.3*, CHO parental Ca 43.2*, TAAR1 agonist 13.3, OX1R antag-1 1.6 and OX1R antag-2 39.1*.
`COC(=O)C1=C(C)N(Cc2ccccc2)C(=NCC(C)C)N[C@H]1c1cccc(F)c1` gave TAAR1 antag 40.2, CHO parental Ca 5.0, TAAR1 agonist 44.4*, OX1R antag-1 3.9 and OX1R antag-2 28.7.
O=C(CN1C(=O)C2C3CC(C(Br)C3Br)C2C1=O)N1CCOCC1 (configuration not stated) was read as TAAR1 antag 5.0, GPR7 antagonist -0.6, CHO parental Ca -6.3, TAAR1 agonist 3.2, OX1R antag-1 12.8 and OX1R antag-2 14.1.
For Cn1cccc1/C=C1\SC(=O)N(CC(=O)Nc2ccc(Cl)cc2)C1=O the results were TAAR1 antag 54.6*, GPR7 antagonist -7.3, CHO parental Ca -10.9, TAAR1 agonist 27.5, OX1R antag-1 2.6 and OX1R antag-2 -15.8.
Cc1cccn2c(=O)c3cc(C(=O)NCc4ccc(F)cc4)c(=N)n(CC4CCCO4)c3nc12 (configuration not stated) was read as TAAR1 antag -26.0, GPR7 antagonist -4.9, CHO parental Ca -14.2, TAAR1 agonist 3.1, OX1R antag-1 22.5 and OX1R antag-2 -16.7.
For CN(C)S(=O)(=O)N1CCC(n2nccc2NC(=O)CCc2ccccc2)CC1 the results were TAAR1 antag -2.8, GPR7 antagonist -8.8, CHO parental Ca -5.8, TAAR1 agonist 1.0, OX1R antag-1 15.1 and OX1R antag-2 -2.9.
O=C(CCNc1ccc(Br)cc1)c1cccc([N+](=O)[O-])c1 was read as TAAR1 antag 1.8, GPR7 antagonist -6.7, CHO parental Ca 16.3, TAAR1 agonist -1.5, OX1R antag-1 25.2 and OX1R antag-2 -13.0.
For O=C(CCC1CCCCC1)NCCN1C2=NC[C@H](Cc3ccccc3)N2C[C@H]1Cc1ccc(O)cc1 the results were TAAR1 antag -8.6, GPR7 antagonist 28.6, CHO parental Ca -25.9, TAAR1 agonist 24.3, OX1R antag-1 34.0 and OX1R antag-2 -15.8.
Screening COC(=O)CN1C(=S)N(C)C(=O)/C1=C/c1cccs1 returned TAAR1 antag -17.7, GPR7 antagonist 3.3, CHO parental Ca 2.3, TAAR1 agonist 0.2, OX1R antag-1 9.2 and OX1R antag-2 -3.2.
CCOC(=O)C1(Cc2ccc(Cl)cc2)CCN(C(C)Cc2ccc(O)c(OC)c2)CC1 (configuration not stated) was read as TAAR1 antag 25.6, GPR7 antagonist 5.5, CHO parental Ca 38.1*, TAAR1 agonist 21.3, OX1R antag-1 15.3 and OX1R antag-2 -15.3.
CCc1nnc(N/N=C/c2c(F)cccc2Cl)n1N was read as TAAR1 antag -14.3, GPR7 antagonist -15.6, CHO parental Ca -5.7, TAAR1 agonist 0.2, OX1R antag-1 71.4* and OX1R antag-2 -5.2.

Screening data (PubChem)
